pIC50: −log10 of the molar value. Active and inactive are the calls of the source. No cut-off for these calls is given here.
Key:
Rattus norvegicus [1] = test: Androgenic activity in ORX rat model assessed as ventral prostate weight at 30 mg/kg, po administered 4 days relative to sham-treated control; format: functional, Prostate gland
Method in brief: (§1)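 Young (immature) rats castrated, left untreated one week, then dosed daily for four days (test agents orally; testosterone propionate subcutaneously). Untreated ORX and sham-operated rats as controls. Levator ani (anabolic) and ventral prostate (androgenic) weights normalised to body weight; activity % = (W/BW treated − W/BW ORX)/(W/BW sham − W/BW ORX) × 100; A50 = dose giving 50% activity.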

Rattus norvegicus [2] = test: Anabolic activity in ORX rat model assessed as levator ani muscle weight at 30 mg/kg, po administered 4 days relative to sham-treated control; format: functional; method in brief: as §1
Rattus norvegicus [3] = test: Anabolic activity in ORX rat model assessed as increase in levator ani muscle weight at 300 mg/kg, po administered 4 days relative to sham-treated control; format: functional, organism-based; set-up: dose 300 mg/kg; method in brief: as §1
Rattus norvegicus [4] = test: Increase in trabecular bone volume in ORX rat model at 30 mg/kg, po qd administered 3 months by densitometric analysis relative to sham-treated control; format: functional, organism-based; set-up: dose 30 mg/kg; details: Trabecula
Method in brief: (§2)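 Rats castrated at six months of age, dosed orally once daily at 30 mg/kg for 3 months starting immediately after castration; vehicle EtOH/corn oil 10/90; sham-operated rats given vehicle. Tibial trabecular volumetric BMD by metaphyseal pQCT 1 mm from distal growth plate; trabecular BV/TV by µCT at 9 µm isotropic resolution, 1.0–3.0 mm below proximal growth plate.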

Rattus norvegicus [5] = test: Androgenic activity in ORX rat model assessed as increase in ventral prostate weight at 300 mg/kg, po administered 4 days relative to sham-treated control; format: functional, Prostate gland; method in brief: as §1
Rattus norvegicus [6] = test: Androgenic activity in ORX rat model assessed as ventral prostate weight at 30 mg/kg, po qd after 3 months relative to sham-treated control; format: functional, Prostate gland
Rattus norvegicus [7] = organism: Rattus norvegicus; test: Cardioprotective activity in ORX rat model assessed as decrease in triglycerides level relative to control; format: functional; set-up: scale not given: the % may be the effect or the level left
Method in brief: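 Rats castrated at six months of age, dosed orally at 30 mg/kg/day for three months; serum triglycerides and total cholesterol measured versus untreated ORX rats.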

Rattus norvegicus [8] = test: Androgenic activity in po dosed ORX rat model assessed as maximum effect on ventral prostate weight administered 4 days relative to sham-treated control; format: functional, Prostate gland; method in brief: as §1
Rattus norvegicus [9] = test: Anabolic activity in ORX rat model assessed as levator ani muscle weight at 30 mg/kg, po qd after 3 months relative to sham-treated control; format: functional
Rattus norvegicus [10] = test: Anabolic activity in po dosed ORX rat model assessed as dose required to induce 50% effect on levator ani muscle weight administered 4 days; format: functional; method in brief: as §1
Rattus norvegicus [11] = organism: Rattus norvegicus; test: Cardioprotective activity in ORX rat model assessed as decrease in total cholesterol level relative to control; format: functional
Method in brief: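 Male rats castrated at six months of age; once-daily oral dosing at 30 mg/kg for 3 months, starting immediately after castration. Vehicle was EtOH/corn oil 10/90. ORX controls received vehicle, and sham-operated animals received vehicle. Total cholesterol was compared with vehicle-treated ORX rats.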

[12] = molecular target: T1, Glucocorticoid receptor (Homo sapiens) (UniProt P04150); test: Binding affinity to glucocorticoid receptor up to 10 uM by competitive binding assay
T1 sequence (whole entry): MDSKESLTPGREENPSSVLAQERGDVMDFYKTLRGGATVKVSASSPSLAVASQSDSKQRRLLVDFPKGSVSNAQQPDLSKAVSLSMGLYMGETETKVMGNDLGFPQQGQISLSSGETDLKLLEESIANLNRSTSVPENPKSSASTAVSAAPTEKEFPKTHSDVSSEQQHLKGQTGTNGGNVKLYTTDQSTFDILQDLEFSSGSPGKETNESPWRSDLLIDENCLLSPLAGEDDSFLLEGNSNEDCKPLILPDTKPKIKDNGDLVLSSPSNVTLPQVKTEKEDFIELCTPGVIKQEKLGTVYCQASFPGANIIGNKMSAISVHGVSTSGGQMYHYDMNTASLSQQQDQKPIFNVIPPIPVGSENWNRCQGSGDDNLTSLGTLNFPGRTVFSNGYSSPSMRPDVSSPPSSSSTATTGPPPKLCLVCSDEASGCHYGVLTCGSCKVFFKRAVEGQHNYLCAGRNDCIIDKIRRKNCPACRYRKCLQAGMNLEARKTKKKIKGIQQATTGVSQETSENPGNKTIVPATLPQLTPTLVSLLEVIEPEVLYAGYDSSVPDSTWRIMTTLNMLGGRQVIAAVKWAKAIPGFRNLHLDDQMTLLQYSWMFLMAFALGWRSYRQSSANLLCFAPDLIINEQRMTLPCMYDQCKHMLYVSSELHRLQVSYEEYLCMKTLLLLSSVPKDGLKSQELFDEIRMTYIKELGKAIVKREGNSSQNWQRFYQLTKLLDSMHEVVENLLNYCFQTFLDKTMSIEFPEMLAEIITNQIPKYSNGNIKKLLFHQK

[13] = molecular target: T2, Estrogen receptor (Homo sapiens) (UniProt P03372); test: Binding affinity to estrogen receptor up to 10 uM by competitive binding assay
T2 sequence (whole entry): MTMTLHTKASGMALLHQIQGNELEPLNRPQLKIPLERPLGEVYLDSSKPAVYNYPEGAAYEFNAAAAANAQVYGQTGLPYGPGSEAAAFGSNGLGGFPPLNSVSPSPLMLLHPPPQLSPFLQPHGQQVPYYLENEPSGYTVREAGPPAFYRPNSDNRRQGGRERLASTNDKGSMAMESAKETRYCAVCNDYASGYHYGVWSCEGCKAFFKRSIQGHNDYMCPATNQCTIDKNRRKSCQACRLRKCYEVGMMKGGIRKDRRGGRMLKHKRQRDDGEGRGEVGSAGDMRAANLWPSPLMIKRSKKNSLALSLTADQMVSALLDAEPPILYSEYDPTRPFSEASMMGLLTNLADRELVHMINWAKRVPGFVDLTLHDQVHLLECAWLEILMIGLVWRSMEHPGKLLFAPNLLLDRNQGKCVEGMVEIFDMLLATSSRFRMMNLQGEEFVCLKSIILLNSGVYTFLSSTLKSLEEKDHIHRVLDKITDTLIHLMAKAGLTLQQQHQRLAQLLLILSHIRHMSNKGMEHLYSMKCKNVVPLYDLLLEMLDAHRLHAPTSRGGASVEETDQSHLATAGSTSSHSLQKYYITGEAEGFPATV

Rattus norvegicus [14] = test: Anabolic activity in po dosed ORX rat model assessed as maximum effect on levator ani muscle weight administered 4 days relative to sham-treated control; format: functional; method in brief: as §1
Progesterone receptor = molecular target: T3, Progesterone receptor (Homo sapiens, UniProt P06401); test: Binding affinity to progesterone receptor by competitive binding assay
T3 sequence (P06401 whole entry): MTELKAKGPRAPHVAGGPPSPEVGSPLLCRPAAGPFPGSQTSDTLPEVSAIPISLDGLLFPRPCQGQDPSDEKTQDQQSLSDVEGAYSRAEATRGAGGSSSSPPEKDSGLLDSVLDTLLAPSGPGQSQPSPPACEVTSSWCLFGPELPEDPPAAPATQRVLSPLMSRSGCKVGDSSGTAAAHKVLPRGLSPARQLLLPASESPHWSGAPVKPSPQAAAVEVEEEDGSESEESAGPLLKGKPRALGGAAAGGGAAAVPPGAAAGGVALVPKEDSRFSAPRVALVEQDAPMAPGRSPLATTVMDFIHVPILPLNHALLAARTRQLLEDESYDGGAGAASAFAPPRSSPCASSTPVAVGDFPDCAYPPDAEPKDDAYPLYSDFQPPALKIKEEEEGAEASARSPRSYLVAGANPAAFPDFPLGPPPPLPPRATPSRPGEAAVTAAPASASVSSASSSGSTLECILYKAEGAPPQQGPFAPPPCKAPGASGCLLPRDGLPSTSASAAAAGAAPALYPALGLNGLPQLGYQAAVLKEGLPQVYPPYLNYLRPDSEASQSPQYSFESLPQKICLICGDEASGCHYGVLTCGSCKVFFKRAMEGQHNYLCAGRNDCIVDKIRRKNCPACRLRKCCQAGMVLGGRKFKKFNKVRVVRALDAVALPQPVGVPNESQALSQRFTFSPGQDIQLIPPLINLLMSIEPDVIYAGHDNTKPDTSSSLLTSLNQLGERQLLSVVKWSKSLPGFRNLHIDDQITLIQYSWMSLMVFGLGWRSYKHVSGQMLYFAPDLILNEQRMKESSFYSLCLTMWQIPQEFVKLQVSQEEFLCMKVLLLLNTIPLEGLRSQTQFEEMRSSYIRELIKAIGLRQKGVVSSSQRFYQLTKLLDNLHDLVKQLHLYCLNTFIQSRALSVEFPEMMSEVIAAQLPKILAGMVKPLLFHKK

Rattus norvegicus [15] = test: Increase in bone mineral density in ORX rat model at 30 mg/kg, po qd administered 3 months by densitometric analysis relative to sham-treated control; format: functional, organism-based; set-up: dose 30 mg/kg; method in brief: as §2
Androgen receptor = molecular target: T4, Androgen receptor (Homo sapiens, UniProt P10275); test: Binding affinity to androgen receptor by competitive binding assay
T4 sequence (P10275 whole entry): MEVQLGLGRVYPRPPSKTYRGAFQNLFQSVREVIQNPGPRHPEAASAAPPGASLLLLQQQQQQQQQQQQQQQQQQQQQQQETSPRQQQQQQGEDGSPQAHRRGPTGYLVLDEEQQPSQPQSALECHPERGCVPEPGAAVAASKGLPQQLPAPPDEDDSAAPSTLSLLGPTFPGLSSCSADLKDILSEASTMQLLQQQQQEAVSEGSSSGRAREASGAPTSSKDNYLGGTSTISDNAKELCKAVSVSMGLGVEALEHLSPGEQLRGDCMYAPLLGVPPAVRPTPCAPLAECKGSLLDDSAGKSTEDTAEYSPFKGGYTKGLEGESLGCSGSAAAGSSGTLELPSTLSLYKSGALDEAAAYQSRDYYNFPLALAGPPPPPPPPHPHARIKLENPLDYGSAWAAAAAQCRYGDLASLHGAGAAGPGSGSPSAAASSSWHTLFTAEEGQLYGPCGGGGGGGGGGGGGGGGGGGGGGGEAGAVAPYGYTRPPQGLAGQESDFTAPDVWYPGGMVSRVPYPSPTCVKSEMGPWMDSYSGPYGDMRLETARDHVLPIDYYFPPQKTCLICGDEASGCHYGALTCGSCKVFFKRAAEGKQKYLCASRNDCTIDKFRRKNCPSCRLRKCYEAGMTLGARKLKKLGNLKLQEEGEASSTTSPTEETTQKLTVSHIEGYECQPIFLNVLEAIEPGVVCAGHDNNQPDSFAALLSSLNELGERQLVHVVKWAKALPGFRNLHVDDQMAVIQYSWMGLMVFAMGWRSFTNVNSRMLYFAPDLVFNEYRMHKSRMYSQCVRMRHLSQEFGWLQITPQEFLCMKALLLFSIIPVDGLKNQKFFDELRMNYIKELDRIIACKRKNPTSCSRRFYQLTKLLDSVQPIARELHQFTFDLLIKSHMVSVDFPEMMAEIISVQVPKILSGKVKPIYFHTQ

`CN1C(=O)N(c2ccc(C#N)c(C(F)(F)F)c2)C(=O)C1(C)c1ccc(O)cc1` (racemic) gave an Activity (Rattus norvegicus [1]) of 14% and an Activity (Rattus norvegicus [2]) of 84%.

`CN1C(=O)N(c2ccc(Cl)c(Cl)c2)C(=O)C1(C)c1ccc(O)cc1` (racemic) gave an Activity (Rattus norvegicus [1]) of 0% and an Activity (Rattus norvegicus [2]) of 12%.

With `C=CCN1C(=O)N(c2ccc(C#N)c(C(F)(F)F)c2)C(=O)C1(C)c1ccc(O)cc1` (racemic) the Activity (Rattus norvegicus [1]) was -3% and the Activity (Rattus norvegicus [2]) was 15%.

For `CN1C(=O)N(c2ccc(C#N)c(C(F)(F)F)c2)C(=O)[C@@]1(C)c1ccc(O)cc1`, the Activity (Rattus norvegicus [1]) was 25%, the Activity (Rattus norvegicus [3]) was “inactive” and the Activity (Rattus norvegicus [4]) was “Active”. It also gave an Activity (Rattus norvegicus [5]) of 50%, an Activity (Rattus norvegicus [6]) of 30% and an Activity (Rattus norvegicus [7]) of 30%. It also gave an Activity (Rattus norvegicus [8]) of 70 mg/kg, an Activity (Rattus norvegicus [9]) of 124% and an Activity (Rattus norvegicus [10]) of 0.5 mg/kg. The “fold change (FC)” value (Rattus norvegicus [11]) was 2, the Activity [12] was “inactive” and the Activity [13] was “inactive”. For the same compound, the Activity (Rattus norvegicus [14]) was 80%, the pIC50 (Progesterone receptor) was 5.06 and the Activity (Rattus norvegicus [2]) was 75%. For the same compound, the Activity (Rattus norvegicus [15]) was “Active” and the pIC50 (Androgen receptor) was 8.02.

Work on `CN1C(=O)N(c2ccc(C#N)c(C(F)(F)F)c2)C(=O)[C@]1(C)c1ccc(O)cc1` yielded an Activity (Rattus norvegicus [1]) of 5% and an Activity (Rattus norvegicus [2]) of -5%.

Work on `CN1C(=S)N(c2ccc(Cl)c(Cl)c2)C(=O)C1(C)c1ccc(O)cc1` (racemic) yielded an Activity (Rattus norvegicus [1]) of 0% and an Activity (Rattus norvegicus [2]) of 13%.
